# Screening results from PubChem BioAssay.
# A selection follows.
# Apaf1 activ: activators of human Apaf-1 apoptosome. 0.31% of 330,000 active. Apaf-1 apoptosome caspase-3 activation, DEVD-Rh110 fluorescence; stronger effect = lower value. activity change, negative = activation, % at 20 µM. O14727. AID 489031;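 active = activity change at or below -40% at 20 µM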
#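 Schedule: 30 min preincubation, 50 min reaction, room temperature / System: biochemical Apaf-1 apoptosome reconstitution / Medium: 20 mM HEPES pH 7.5 with CHAPS, BSA / Evaluation: Caspase-3 cleavage activity downstream of Apaf-1 activation / Detection: Caspase-3-released Rh110 fluorescence, 540 nm emission, 480 nm excitation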
# Rh110 interf act: interferes with Rh110 fluorescence, flagging false Apaf-1 activators. shares compounds with Apaf1 activ. fluorescence interference (activity change), % at 20 µM, hits read low. Rh110 fluorescence interference, quenched caspase reaction, Ex480/Em540. 980 tested, under 10 active;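 active = mean activity change at or below -40% when tested at 20 µM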
# Apaf-1 act conf2: Apaf-1 (human) activation, single-dose confirmed; shares compounds with Apaf1 activ; reconstituted apoptosome caspase-3 activity, DEVD-Rh110 fluorescence; stronger effect = lower value; activity change, negative = activation, % at 20 µM; 5% of 980 active; AID 504617;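 active = mean activity change at or below -40%, meaning activation of 40% or more, at 20 µM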
# Apaf1 act interf: counter-screen for Apaf-1 activators: fluorescence interference, dose response; shares compounds with Apaf1 activ; fluorescence interference counterscreen, Apaf-1 activator assay; EC50, µM; 55 tested, under 10 active; AID 588592; call rule not given here
# An asterisk follows results filed as active; x = no result shown.
SMILES,Apaf1 activ,Rh110 interf act,Apaf-1 act conf2,others
CCOc1ccc(-c2nc(CSc3nnc(N)s3)cs2)cc1,-523*,5,11,
Cc1cc(C)n2nc(C(=O)N3CCCC(CNS(=O)(=O)c4cccs4)C3)cc2n1 (stereo unspecified),-394*,4,13,
COc1c(Cl)cc(Cl)cc1C(=O)Nc1ccccc1N1CCN(C(C)=O)CC1,-325*,-2,12,
O=C(CCCC(=O)OCC(Cl)=C(Cl)Cl)Nc1ccccc1F,-61*,-2,4,
COC(=O)c1ccc(C(=O)Nc2ccc(N)cc2N)cc1,48,x,x,
Cn1nccc1C(=O)N1CCN(C23CC4CC(CC(C4)C2)C3)CC1,-56*,10,17,
O=C(NNc1cc(N2CCOCC2)nc(N2CCOCC2)n1)c1ccc(Cl)cc1Cl,47,x,x,
CN1CCc2cccc3c2C1Cc1ccc(O)c(O)c1-3 (stereo unspecified),50,x,x,
NC[C@@H]1O[C@H](C23CC4CC(CC(C4)C2)C3)Cc2c1ccc(O)c2O,42,x,x,
O=C(c1ccccc1)N1CCCOC1c1ccccc1 (stereo unspecified),-67*,6,16,
CCO[C@@H]1OC(C(=O)N2CCN(Cc3ccc4c(c3)OCO4)CC2)=C[C@H](c2ccc(C(F)(F)F)cc2)[C@H]1CCCO,42,x,x,
COc1cc(NC(=O)c2ccnc(N)c2)cc(C(=O)Nc2cccc(C(F)(F)F)c2)c1,-261*,13,15,
COc1cc(CNc2ccc(O)cc2)cc(Br)c1OCc1ccccc1F,96,x,x,
CC(C)(C)NC(=O)C[C@H]1C[C@H](C(=O)N2CCOCC2)[C@@]2(CCC3CCCC3)c3[nH]c4ccc(Cl)cc4c3CCN2C1=O,44,x,x,
CCN1CCN(Cc2ccc(NC(=O)c3cc(NC(=O)C(=O)c4c[nH]c5ccccc45)cc(OC)c3)cc2C(F)(F)F)CC1,41,x,x,
CCCCCCCCCCOC(=O)Cn1c(COc2ccc(Cl)cc2)[n+](C)c2ccccc21,85,x,x,
COc1cc(OC)cc(-c2sc3ccc(OC)cc3c2-c2ccc(OCCN3CCCCC3)cc2)c1,60,x,x,
NC(N)=N/N=C/c1ccc(OCc2ccccc2Cl)cc1,43,x,x,
CCCN1CCCc2cc(CN)ccc21,84,x,x,
CCN(c1ccccc1)S(=O)(=O)c1ccc(Cl)c(NC(=O)CN2CCN(C)CC2)c1,52,x,x,
O=C(CCS(=O)(=O)c1ccc(Br)cc1)NCc1ccco1,-88*,9,-51*,Apaf1 act interf=>100
Cn1c(CCN2CCCCC2)nc2cc(NC(=O)COc3ccccc3)ccc21,53,x,x,
CCCC[n+]1ccn(C2=C([O-])c3ccccc3C(=O)/C2=N\S(=O)(=O)c2ccc(Br)cc2)c1,59,x,x,
CCOC(=O)c1[nH]c2ccc(OC)cc2c1NC(=O)c1nonc1C,-144*,2,2,
COc1ccc2cc(C(=O)Nc3ccc(Cl)cc3)sc(=O)c2c1OC,-46*,8,13,
SMILES,Apaf1 activ,Rh110 interf act,Apaf-1 act conf2,others
CC1=NN(c2ccc(C)c(C)c2)C(=O)C1C(c1cccc(O)c1)C1C(=O)N(c2ccc(C)c(C)c2)N=C1C (stereo unspecified),87,x,x,
CCCCCc1ccc(OCCCC[n+]2ccc(C)cc2)c(CCCCC)c1,56,x,x,
S=c1nc[nH]c2nc[nH]c12,2,x,x,
COc1cc(/C=N/NC(=O)c2ccncc2)ccc1O,9,x,x,
Oc1c(Br)cc(/C=N/NC(=S)NCc2ccco2)cc1Br,-329*,0,14,
CCOC(=O)c1cnc2ccc(C)cc2c1Nc1ccc(N2CCOCC2)cc1,41,x,x,
C#CCOCCOCCOCCNc1nc(N2CCN(C(=O)CCCCCCCCCCNC(=O)Cn3cc(C[C@@H](C)O)nn3)CC2)nc(N2CCN(C(=O)CCCCCCCCCCNC(=O)[C@H](CCCCN)n3cc(C[C@@H](C)CC)nn3)CC2)n1,71,x,x,
CCOc1cccc2sc(N(CCCN(C)C)C(=O)c3ccc(S(=O)(=O)N(CC)Cc4ccccc4)cc3)nc12,67,x,x,
O=C(OCc1nnc(-c2ccccc2)o1)c1ccc([N+](=O)[O-])s1,47,x,x,
Cc1cccc(NC(=S)Nc2cccc3ccccc23)c1,93,x,x,
COc1ccc2noc3c2c1C(=O)c1ccccc1-3,78,x,x,
CCN(CC(=O)Nc1c(F)cccc1F)C(=O)Cc1ccsc1,52,x,x,
COc1cccc(NC(=S)NC(=O)c2cncc(Br)c2)c1,-318*,-1,10,
S=c1nc(-c2ccc(Cl)cc2)[nH][nH]1,-396*,8,14,
Cc1cc(O)c2c(c1O)C(=O)[C@]13C(=C2O)C(=O)[C@@H]2[C@@H](O)[C@H]1[C@@H]1[C@H](O)[C@H]3C(=O)C3=C(O)c4c(O)cc(C)c(O)c4C(=O)[C@]312,69,x,x,
Cc1ccc(S(=O)(=O)NCc2ccccc2)cc1C(=O)N1CCN(c2ccccc2)CC1,58,x,x,
CCN(CC)c1ccc(C=Nc2ccc(N(C)C)cc2)c(O)c1,44,x,x,
CCOC(=O)c1ccc(N2CSC3=C(C#N)C(c4cccs4)CC(=O)N3C2)cc1 (stereo unspecified),55,x,x,
CCCOc1cc2c(C#N)c(N3CCCC3)nc(N)c2c(N)n1,98,x,x,
O=C(Nc1nc(-c2ccccc2)cs1)c1ccc(N2CCOCC2)c([N+](=O)[O-])c1,-46*,-4,7,
CC(Cc1c[nH]c2ccccc12)C(=O)O (stereo unspecified),-351*,8,-120*,Apaf1 act interf=>100
Cc1ccc(-c2cc(C(=O)NCCCN3CCOCC3)c3ccc(Cl)c(C)c3n2)cc1,55,x,x,
CC1=NN(c2ccccc2)C(=O)/C1=C\c1ccc(Br)s1,96,x,x,
O=C(Nc1ccccn1)c1ccc2ccccc2c1O,45,x,x,
O=C1C(Nc2ccccc2)=C(N2CCCCC2)C(=O)c2ccccc21,93,x,x,
SMILES,Apaf1 activ,Rh110 interf act,Apaf-1 act conf2,others
CC(C)[C@H](CO)Nc1nc(Nc2ccc(Cl)c(C(=O)O)c2)c2ncn(C(C)C)c2n1,44,x,x,
CN(C)CCCNC(=O)CC1C[C@H](C(=O)N2CCCCC2)[C@@]2(CCc3ccccc3)c3[nH]c4ccccc4c3CCN2C1=O (stereo partly specified),46,x,x,
O=C(NNC(=O)C1CC1)c1ccccc1[N+](=O)[O-],-60*,0,9,
N#CCCn1[nH]c(-c2ccccc2)cc1=O,72,x,x,
O=C(COC(=O)c1ccccc1Sc1ccc(C(F)(F)F)cc1[N+](=O)[O-])NC(=O)NC1CCCC1,40,x,x,
c1ccc(-c2cn3nc4c(nc3n2)CCCC4)cc1,57,x,x,
CCc1ccc(S(=O)(=O)/N=C2\C=C(Nc3cccc(C(=O)O)c3)C(=O)c3ccccc32)cc1,91,x,x,
CN1CCN(c2ccc(NC(=O)COc3ccccc3)cc2Cl)CC1,49,x,x,
COc1ccc(S(=O)(=O)N/N=C\c2ccc3c(c2)OCO3)c(OC)c1,-120*,0,6,
O=C(O)CCN1C(=O)/C(=C\c2ccc(OCc3ccccc3)c(OCc3ccccc3)c2)SC1=S,-56*,10,-79*,Apaf1 act interf=>100
CN(CCO)C(=O)c1c(NC(=O)c2ccccc2)sc2c1CCCC2,-362*,12,18,
